Data taken from ChEMBL document CHEMBL3272177, “Hypolipidemic alkoxybenzoic acids” (1976).

Key:
Design in all cases: scale not given: the % may be the effect or the level left
Rattus norvegicus [1] = species on record: Rattus norvegicus; assay: Reduction in sterol level in CFE rat […] at 0.025% of diet treated through diet for 6 days relative to control; format: functional, Serum
Outline: (§1)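 Compound dissolved in methanol-chloroform (1:3 v/v), mixed into ground rat chow at 0.1, 0.05 or 0.025% (w/w), and solvent evaporated; controls received solvent-treated chow. Rats fed ad libitum with water for 6 days, then killed fed and bled. Serum sterols and triglycerides measured by autoanalyzer. Values given as percent of control, mean ± SE; significance by Student's t test.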

Rattus norvegicus [2] = species on record: Rattus norvegicus; assay: Reduction in triglyceride level in CFE rat […] in serum at 0.1% of diet treated through diet for 6 days relative to control; format: functional; outline: as §1
Rattus norvegicus [3] = species on record: Rattus norvegicus; assay: Reduction in triglyceride level in CFE rat […] in serum at 0.05% of diet treated through diet for 6 days relative to control; format: functional; outline: as §1
Rattus norvegicus [4] = species on record: Rattus norvegicus; assay: Reduction in sterol level in CFE rat […] in serum at 0.05% of diet treated through diet for 6 days relative to control; format: functional; outline: as §1
Rattus norvegicus [5] = species on record: Rattus norvegicus; assay: Reduction in sterol level in CFE rat […] in serum at 0.1% of diet treated through diet for 6 days relative to control; format: functional; outline: as §1
Rattus norvegicus [6] = species on record: Rattus norvegicus; assay: Reduction in triglyceride level in CFE rat […] at 0.025% of diet treated through diet for 6 days relative to control; format: functional, Serum; outline: as §1

SMILES | Activity (Rattus norvegicus [1]) | Activity (Rattus norvegicus [2]) | Activity (Rattus norvegicus [3]) | Activity (Rattus norvegicus [4]) | Activity (Rattus norvegicus [5]) | Activity (Rattus norvegicus [6])
CCCCCCCCCCCC(CCOc1ccc(C(=O)O)cc1)N=[N+]=[N-] (configuration not stated) | 105% | 55% | 60% | 89% | 76% | 98%
CC(C)CCCC(C)CCCC(C)CCOc1ccc(C(=O)O)cc1 (configuration not stated) | 81% | 26% | 72% | 73% | 87% | 72%
O=C(O)c1ccc(OC2CCCCCCCCCCC2)cc1 | 87% | 87% | 81% | 94% | 86% | 97%
CCCCCCCCCCCC(CCOc1ccc(C(=O)O)cc1)SCc1ccccc1 (configuration not stated) | 109% | 69% | 79% | 100% | 92% | 92%
CCCCCCCCCCCC(CCOc1ccc(C(=O)O)cc1)SCC (configuration not stated) | 95% | 44% | 74% | 93% | 83% | 68%
CCCCCCCCCCCCCCCCOc1ccc(C(=O)O)cc1[N+](=O)[O-] | 95% | 122% | 120% | 101% | 103% | 93%
CCCCCCCCCCCCCCCCOc1c(Cl)cc(C(=O)O)cc1Cl | 98% | 103% | 89% | 105% | 103% | 100%
CCCCCCCCCCCCCCCCOc1c(I)cc(C(=O)O)cc1I | 94% | 105% | 86% | 85% | 93% | 96%
CCCCCCCCCCCCCCCCOc1c(C)cc(C(=O)O)cc1C | 78% | 82% | 79% | 89% | 97% | 68%
CCCCCCCCCCCC(O)CCOc1ccc(C(=O)O)cc1 (configuration not stated) | 105% | 53% | 60% | 112% | 116% | 69%
CCCCCCCCCCCC(Cl)CCOc1ccc(C(=O)O)cc1 (configuration not stated) | 72% | 47% | 53% | 69% | 60% | 59%
CCCCCCCCCCCC(S)CCOc1ccc(C(=O)O)cc1 (configuration not stated) | 94% | 47% | 53% | 89% | 83% | 76%
O=C(O)c1ccc(OCCCCCCCCCCCO)cc1 | 91% | 81% | 93% | 106% | 113% | 83%
COCCCCCCCCCCCOc1ccc(C(=O)O)cc1 | 79% | 64% | 53% | 90% | 97% | 80%
CCOCCCCCCCCCCCOc1ccc(C(=O)O)cc1 | 103% | 63% | 73% | 109% | 95% | 66%
CCCCOCCCCCCCCCCCOc1ccc(C(=O)O)cc1 | 75% | 55% | 67% | 81% | 97% | 74%
O=C(O)c1ccc(OCCCCCCCCCCCS)cc1 | 44% | 44% | 47% | 74% | 80% | 61%
O=C(O)c1ccc(OCCCCCCCCCCCCS)cc1 | 88% | 26% | 46% | 81% | 79% | 61%
O=C(O)c1ccc(OCCCCCCCCCCCCCCCS)cc1 | 100% | 40% | 42% | 81% | 82% | 56%
O=C(O)c1ccc(OCCCCCCCCCCCCCCCCS)cc1 | 82% | 37% | 35% | 82% | 83% | 51%
CCSCCCCCCCCCCCOc1ccc(C(=O)O)cc1 | 74% | 48% | 56% | 70% | 76% | 60%

SMILES | Activity (Rattus norvegicus [1]) | Activity (Rattus norvegicus [2]) | Activity (Rattus norvegicus [3]) | Activity (Rattus norvegicus [4]) | Activity (Rattus norvegicus [5]) | Activity (Rattus norvegicus [6])
CCSCCCCCCCCCCCCCCCCOc1ccc(C(=O)O)cc1 | 89% | 45% | 48% | 88% | 90% | 59%
CCCSCCCCCCCCCCCOc1ccc(C(=O)O)cc1 | 96% | 42% | 43% | 94% | 86% | 61%
CCCCSCCCCCCCCCCCOc1ccc(C(=O)O)cc1 | 70% | 60% | 53% | 76% | 76% | 60%
O=C(O)c1ccc(OCCCCCCCCCCCSCc2ccccc2)cc1 | 88% | 41% | 55% | 75% | 77% | 71%
O=C(O)c1ccc(OCCCCCCCCCCCCCCCSCc2ccccc2)cc1 | 109% | 37% | 50% | 101% | 82% | 70%
CCCC[S+]([O-])CCCCCCCCCCCOc1ccc(C(=O)O)cc1 (configuration not stated) | 102% | 44% | 54% | 97% | 102% | 83%
CC[S+]([O-])CCCCCCCCCCCCCCCCOc1ccc(C(=O)O)cc1 (configuration not stated) | 89% | 55% | 80% | 81% | 94% | 87%
CCCCS(=O)(=O)CCCCCCCCCCCOc1ccc(C(=O)O)cc1 | 91% | 57% | 69% | 95% | 94% | 81%
CCS(=O)(=O)CCCCCCCCCCCCCCCCOc1ccc(C(=O)O)cc1 | 90% | 60% | 61% | 83% | 89% | 70%
CCCCNCCCCCCCCCCCOc1ccc(C(=O)O)cc1 | 98% | 100% | 103% | 104% | 100% | 119%
O=C(O)CCCCCCCCCCOc1ccc(C(=O)O)cc1 | 96% | 100% | 135% | 100% | 94% | 118%
CCCCNC(=O)CCCCCCCCCCOc1ccc(C(=O)O)cc1 | 99% | 85% | 87% | 96% | 88% | 93%
CC(C)CCCC(C)CCCC(C)CCCC(C)CCOc1ccc(C(=O)O)cc1 (configuration not stated) | 87% | 72% | 104% | 84% | 71% | 110%
O=C(O)c1ccc(OCC2CCCCCCCCCCC2)cc1 | 104% | 160% | 130% | 105% | 101% | 123%
CCCCCCCCCCCCCCC(C)Oc1ccc(C(=O)O)cc1 (configuration not stated) | 90% | 70% | 72% | 85% | 84% | 92%
CCCCCCCCCCCCCC(CC)Oc1ccc(C(=O)O)cc1 (configuration not stated) | 82% | 75% | 78% | 86% | 85% | 83%
CCCCCCCCCCCCC(CCC)Oc1ccc(C(=O)O)cc1 (configuration not stated) | 78% | 53% | 62% | 76% | 74% | 70%
O=C(O)c1ccc(OC2C3CC4CC(C3)CC2C4)cc1 (configuration not stated) | 88% | 88% | 82% | 92% | 96% | 79%
CCCCCCCCCCCC(C)(C)Oc1ccc(C(=O)O)cc1 | 90% | 63% | 80% | 88% | 83% | 74%
CCCCCCCCCCCCC(C)(C)Oc1ccc(C(=O)O)cc1 | 100% | 87% | 79% | 90% | 97% | 77%
CCCCCCCCCCCCCC(C)(C)Oc1ccc(C(=O)O)cc1 | 92% | 83% | 105% | 120% | 100% | 127%
